ChEMBL document CHEMBL1140034, “Conformationally constrained analogues of diacylglycerol. 30. An investigation of diacylglycerol-lactones containing heteroaryl groups reveals compounds with high selectivity for Ras guanyl nucleotide-releasing proteins” (J Med Chem, 2008)

Columns and labels:
[1] = target: Protein kinase C alpha type (Homo sapiens, UniProt P17252); test: Displacement of [3H]PDBu from human recombinant PKCalpha expressed in Escherichia coli […] (DE3)
How it was run: (§1)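 Competition binding: displacement of bound [20-3H]phorbol 12,13-dibutyrate from recombinant PKC alpha or RasGRP3 measured in the presence of phosphatidylserine. IC50 obtained by fitting data points to the theoretical competition curve; Ki calculated from the corresponding IC50.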

[2] = Lipophilicity, SlogP of the compound; format: physicochemical; conditions: octanol/water
[3] = Ratio of Ki for human recombinant PKCalpha to RasGRP3
How it was run: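 Ki values for PKC alpha and RasGRP3 each come from [20-3H]PDBu displacement from the recombinant protein in the presence of phosphatidylserine, with IC50 fitted to the theoretical competition curve and converted to Ki. The ratio is Ki(PKC alpha)/Ki(RasGRP3).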

[4] = target: T1, Ras guanyl-releasing protein 3 (Homo sapiens, UniProt Q8IV61); test: Displacement of [3H]PDBu from RasGRP3 expressed in cells; format: cell-based; how it was run: as §1
T1 sequence (Q8IV61 whole entry): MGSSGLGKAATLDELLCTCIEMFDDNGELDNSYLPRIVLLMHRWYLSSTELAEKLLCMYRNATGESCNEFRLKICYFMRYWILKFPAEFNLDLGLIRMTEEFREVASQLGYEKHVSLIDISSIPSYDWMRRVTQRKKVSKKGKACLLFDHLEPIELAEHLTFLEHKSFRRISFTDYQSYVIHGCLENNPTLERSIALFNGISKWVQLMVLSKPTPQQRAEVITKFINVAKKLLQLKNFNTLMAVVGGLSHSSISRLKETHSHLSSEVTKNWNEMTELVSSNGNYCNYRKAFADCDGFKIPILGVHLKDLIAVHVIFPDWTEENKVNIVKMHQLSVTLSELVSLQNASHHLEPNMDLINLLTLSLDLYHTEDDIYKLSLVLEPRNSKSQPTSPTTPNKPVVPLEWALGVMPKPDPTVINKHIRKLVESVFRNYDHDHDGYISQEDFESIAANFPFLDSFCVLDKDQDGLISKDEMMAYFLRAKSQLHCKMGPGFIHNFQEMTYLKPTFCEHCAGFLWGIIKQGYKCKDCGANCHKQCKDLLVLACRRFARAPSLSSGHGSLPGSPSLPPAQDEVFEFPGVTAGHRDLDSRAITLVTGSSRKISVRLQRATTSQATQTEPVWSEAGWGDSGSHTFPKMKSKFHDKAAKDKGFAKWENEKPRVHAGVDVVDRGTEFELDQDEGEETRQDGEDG

Row | Ki [1] | logP [2] | Ratio Ki [3] | Ki [4] | SMILES
1 | 3270 nM | 2.9 | 5 | 670 nM | CCCC(CCC)C(=O)OCC1(CO)C/C(=C/c2cccnc2)C(=O)O1 (centres undefined)
2 | 810 nM | 2.01 | 10 | 81 nM | COc1ccc(C(=O)OCC2(CO)C/C(=C\c3cccnc3)C(=O)O2)cc1 (centres undefined)
3 | 78.8 nM | 4.06 | 17 | 4.6 nM | CCCC(CCC)C(=O)OCC1(CO)C/C(=C/c2ccc3ccccc3n2)C(=O)O1 (centres undefined)
4 | 4880 nM | 3.22 | 3 | 1410 nM | CN(C)c1ccc(C(=O)OCC2(CO)C/C(=C/c3cnc4ccccc4c3)C(=O)O2)cc1 (centres undefined)
5 | 144 nM | 3.16 | 8 | 17.4 nM | COc1ccc(C(=O)OCC2(CO)C/C(=C\c3cnc4ccccc4c3)C(=O)O2)cc1 (centres undefined)
6 | 51.9 nM | 4.06 | 31 | 1.7 nM | CCCC(CCC)C(=O)OCC1(CO)C/C(=C\c2ccc3ccccc3n2)C(=O)O1 (centres undefined)
7 | 212 nM | 3.46 | 64 | 3.3 nM | COc1ccc(C(=O)OCC2(CO)C/C(=C\c3cn(C)c4ccccc34)C(=O)O2)cc1 (centres undefined)
8 | 150 nM | 3.22 | 14 | 11 nM | CN(C)c1ccc(C(=O)OCC2(CO)C/C(=C\c3ccc4ccccc4n3)C(=O)O2)cc1 (centres undefined)
9 | 5100 nM | 3.16 | 6 | 907 nM | COc1ccc(C(=O)OCC2(CO)C/C(=C/c3cnc4ccccc4c3)C(=O)O2)cc1 (centres undefined)
10 | 34100 nM | 2.07 | 20 | 1970 nM | CN(C)c1ccc(C(=O)OCC2(CO)C/C(=C/c3cccnc3)C(=O)O2)cc1 (centres undefined)
11 | 27100 nM | 2.01 | 11 | 2470 nM | COc1ccc(C(=O)OCC2(CO)C/C(=C/c3ccccn3)C(=O)O2)cc1 (centres undefined)
12 | 14.8 nM | 5.24 |  | 0.7 nM | CC(C)CC(CC(=O)OCC1(CO)C/C(=C\c2cn(C)c3ccccc23)C(=O)O1)CC(C)C (centres undefined)
13 | 627 nM | 2.9 | 45 | 13.8 nM | CCCC(CCC)C(=O)OCC1(CO)C/C(=C\c2ccncc2)C(=O)O1 (centres undefined)
14 | 174 nM | 3.22 | 47 | 3.7 nM | CN(C)c1ccc(C(=O)OCC2(CO)C/C(=C\c3cn(C)c4ccccc34)C(=O)O2)cc1 (centres undefined)
15 | 21200 nM | 2.01 | 4 | 5500 nM | COc1ccc(C(=O)OCC2(CO)C/C(=C/c3cccnc3)C(=O)O2)cc1 (centres undefined)
16 | 1020 nM | 2.07 | 43 | 23.8 nM | CN(C)c1ccc(C(=O)OCC2(CO)C/C(=C\c3ccccn3)C(=O)O2)cc1 (centres undefined)
17 | 1110 nM | 2.07 | 19 | 54 nM | CN(C)c1ccc(C(=O)OCC2(CO)C/C(=C\c3ccncc3)C(=O)O2)cc1 (centres undefined)
18 | 870 nM | 2.9 | 20 | 44 nM | CCCC(CCC)C(=O)OCC1(CO)C/C(=C/c2ccncc2)C(=O)O1 (centres undefined)
19 | 755 nM | 3.22 | 6 | 137 nM | CN(C)c1ccc(C(=O)OCC2(CO)C/C(=C\c3cnc4ccccc4c3)C(=O)O2)cc1 (centres undefined)
20 | 25400 nM | 2.01 | 7 | 3660 nM | COc1ccc(C(=O)OCC2(CO)C/C(=C/c3ccncc3)C(=O)O2)cc1 (centres undefined)
21 | 2940 nM | 3.16 | 2 | 1390 nM | COc1ccc(C(=O)OCC2(CO)C/C(=C/c3ccc4ccccc4n3)C(=O)O2)cc1 (centres undefined)

Further lines, the compound ahead of its results:

Row | SMILES | Ki [1] | logP [2] | Ratio Ki [3] | Ki [4]
22 | CCCC(CCC)C(=O)OCC1(CO)C/C(=C/c2ccccn2)C(=O)O1 (centres undefined) | 1370 nM | 2.9 | 16 | 83 nM
23 | CCCC(CCC)C(=O)OCC1(CO)C/C(=C\c2cn(C)c3ccccc23)C(=O)O1 (centres undefined) | 29.7 nM | 4.36 | 165 | 0.18 nM
24 | CCCC(CCC)C(=O)OCC1(CO)C/C(=C\c2cccnc2)C(=O)O1 (centres undefined) | 76 nM | 2.9 | 47 | 1.6 nM
25 | CCCC(CCC)C(=O)OCC1(CO)C/C(=C/c2cnc3ccccc3c2)C(=O)O1 (centres undefined) | 177 nM | 4.06 | 5 | 32.2 nM
26 | COc1ccc(C(=O)OCC2(CO)C/C(=C\c3ccncc3)C(=O)O2)cc1 (centres undefined) | 1450 nM | 2.01 | 27 | 54.2 nM
27 | CN(C)c1ccc(C(=O)OCC2(CO)C/C(=C\c3cccnc3)C(=O)O2)cc1 (centres undefined) | 790 nM | 2.07 | 13 | 59 nM
28 | COc1ccc(C(=O)OCC2(CO)C/C(=C\c3ccc([N+](=O)[O-])cc3)C(=O)O2)cc1 (centres undefined) | 136 nM |  | 20 | 6.7 nM
29 | CN(C)c1ccc(C(=O)OCC2(CO)C/C(=C/c3ccncc3)C(=O)O2)cc1 (centres undefined) | 33200 nM | 2.07 | 14 | 2360 nM
30 | COc1ccc(C(=O)OCC2(CO)C/C(=C\c3ccccn3)C(=O)O2)cc1 (centres undefined) | 1130 nM | 2.01 | 32 | 35.8 nM
31 | CN(C)c1ccc(C(=O)OCC2(CO)C/C(=C\c3ccc([N+](=O)[O-])cc3)C(=O)O2)cc1 (centres undefined) | 343 nM |  | 90 | 
32 | CCCC(CCC)C(=O)OCC1(CO)C/C(=C\c2ccccn2)C(=O)O1 (centres undefined) | 86.3 nM | 2.9 | 119 | 0.72 nM
33 | COc1ccc(C(=O)OCC2(CO)C/C(=C\c3ccc4ccccc4n3)C(=O)O2)cc1 (centres undefined) | 132 nM | 3.16 | 16 | 8.2 nM
34 | CC(C)CC(CC(=O)OCC1(CO)C/C(=C\c2ccccn2)C(=O)O1)CC(C)C (centres undefined) | 4.6 nM | 3.78 |  | 0.2 nM
35 | CN(C)c1ccc(C(=O)OCC2(CO)C/C(=C/c3ccc4ccccc4n3)C(=O)O2)cc1 (centres undefined) | 15800 nM | 3.22 | 8 | 2040 nM
36 | CCCC(CCC)C(=O)OCC1(CO)C/C(=C\c2cnc3ccccc3c2)C(=O)O1 (centres undefined) | 13.8 nM | 4.06 | 27 | 0.52 nM
